{"source": "ChEMBL document CHEMBL1152321", "about": "“Recent advances in the chemistry and biology of new generation taxoids” (J Nat Prod, 2009)", "key": {"[1]": {"assay": "Induction of tubulin polymerization at 10 uM in presence of Ca2+"}, "A2780 [2]": {"system": "A2780", "assay": "Cytotoxicity against human wild type A2780 cells after 72 hrs", "format": "functional, cell-based", "conditions": "A2780, 72 h"}, "MCF7 [3]": {"system": "MCF7", "assay": "Cytotoxicity against P-glycoprotein deficient wild type human MCF7 cells after 72 hrs", "format": "functional, cell-based", "conditions": "MCF7, 72 h"}, "[4]": {"assay": "Induction of tubulin polymerization at 10 uM in absence of GTP"}, "HT-29": {"system": "HT-29", "assay": "Cytotoxicity against human HT-29 cells after 72 hrs", "format": "functional, cell-based", "conditions": "HT-29, 72 h"}, "[5]": {"assay": "Cytotoxicity against P-glycoprotein deficient wild type human LCC-6 cells after 72 hrs", "format": "functional, cell-based", "conditions": "LCC-6, 72 h"}, "[6]": {"assay": "Cytotoxicity against human LCC-6 cells expressing P-glycoprotein after 72 hrs", "format": "functional, cell-based", "conditions": "LCC-6, 72 h"}, "[7]": {"assay": "Cytotoxicity against multidrug-resistant human NCI/ADR cells after 72 hrs", "format": "functional, cell-based", "conditions": "NCI/ADR-RES"}, "[8]": {"assay": "Resistance factor, ratio of IC50 for human LCC-6 cells expressing P-glycoprotein to IC50 for P-glycoprotein deficient wild type human LCC-6 cells", "format": "functional", "design": "reference not given here"}, "A2780 [9]": {"system": "A2780", "assay": "Resistance factor, […] harboring point mutation in beta-tubulin", "format": "functional"}, "MCF7 [10]": {"system": "MCF7", "assay": "Resistance factor, ratio of IC50 for P-glycoprotein deficient wild type human MCF7 cells to IC50 for multidrug-resistant human NCI/ADR cells", "format": "functional"}, "DLD-1 [11]": {"system": "DLD-1", "assay": "Antitumor activity against human DLD1 cells expressing P-glycoprotein xenografted in SCID mouse assessed as no palpable tumors at 10 mg/kg, iv administered on day 5, 8, 11 post tumor implantation measured on day 167", "format": "functional, organism-based", "design": "dose 10 mg/kg", "in_short": "(§1)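 SCID mice carrying subcutaneous Pgp+ DLD-1 human colon tumours were dosed i.v. q3d×3 on days 5, 8 and 11 after implant, in Tween/EtOH vehicle, with vehicle and untreated control groups. Growth delay was compared with controls by Cox-Mantel test. Cures were mice with no palpable tumour on day 167. Toxicity was counted as death or more than 20% body-weight loss.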"}, "Mus musculus [12]": {"species_on_record": "Mus musculus", "assay": "Toxicity in SCID mouse assessed as decrease in body weight after day 15 to day 20", "format": "organism-based", "design": "scale not given: the % may be the effect or the level left", "conditions": "in vivo"}, "[13]": {"assay": "Cytotoxicity against human primary pancreatic ductal cells up to 10 uM", "format": "cell-based"}, "DLD-1 [14]": {"system": "DLD-1", "assay": "Antitumor activity against human DLD1 cells expressing P-glycoprotein xenografted in SCID mouse assessed as no palpable tumors at 20 mg/kg, iv administered on day 5, 8, 11 post tumor implantation measured on day 167", "format": "functional, organism-based", "design": "dose 20 mg/kg", "in_short": "as §1"}, "DLD-1 [15]": {"system": "DLD-1", "assay": "Antitumor activity against human DLD1 cells expressing P-glycoprotein xenografted in SCID mouse assessed as tumor growth delay at 10 mg/kg, iv administered on day 5, 8, 11 post tumor implantation", "format": "functional", "in_short": "as §1"}, "DLD-1 [16]": {"system": "DLD-1", "assay": "Antitumor activity against human DLD1 cells expressing P-glycoprotein xenografted in SCID mouse assessed as tumor growth delay at 20 mg/kg, iv administered on day 5, 8, 11 post tumor implantation", "format": "functional", "in_short": "as §1"}, "DLD-1 [17]": {"system": "DLD-1", "assay": "Antitumor activity against human DLD1 cells expressing P-glycoprotein xenografted in SCID mouse assessed as tumor growth delay at 40 mg/kg, iv administered on day 5, 8, 11 post tumor implantation", "format": "functional", "in_short": "as §1"}, "[18]": {"assay": "Cytotoxicity against human paclitaxel and cyclosporine-resistant A2780TC3 cells overexpressing class 3 beta-tubulin after 72 hrs", "format": "functional, cell-based", "conditions": "A2780TC3, 72 h"}, "PANC-1": {"system": "PANC-1", "assay": "Cytotoxicity against human PANC1 cells expressing mdr1, mrp1, mrp2, lrp genes after 72 hrs", "format": "functional, cell-based", "conditions": "PANC-1, 72 h"}, "A2780 [19]": {"system": "A2780", "assay": "Cytotoxicity against human topotecan-resistant A2780 cells after 72 hrs", "format": "functional, cell-based", "conditions": "A2780, 72 h"}, "A2780 [20]": {"system": "A2780", "assay": "Cytotoxicity against human cisplatin-resistant A2780 cells after 72 hrs", "format": "functional, cell-based", "conditions": "A2780, 72 h"}, "NCI-H460": {"system": "NCI-H460", "assay": "Cytotoxicity against human H460 cells after 72 hrs", "format": "functional, cell-based", "conditions": "NCI-H460, 72 h"}, "Mus musculus [21]": {"system": "Mus musculus", "assay": "Toxicity in SCID mouse xenografted with human DLD1 cells assessed as decrease in body weight at 20 mg/kg, iv administered on day 5, 8, 11 post tumor implantation", "format": "organism-based, DLD-1", "design": "dose 20 mg/kg, route intravenous", "conditions": "in vivo"}}, "note": "Active and inactive are the calls of the source. The rule behind the calls is not given here.", "data": [{"compound": "CC(=O)O[C@H]1C(=O)[C@@]2(C)[C@H]([C@H](OC(=O)c3ccccc3)[C@]3(O)[C@H]4OCC/C=C/c5ccccc5C(=O)N[C@@H](c5ccccc5)[C@@H](O)C(=O)O[C@@H]4C(C)=C1C3(C)C)[C@]1(OC(C)=O)CO[C@@H]1C[C@@H]2O", "values": [{"measurement": "inhibition", "setting": "[1]", "result": "Active"}, {"measurement": "IC50", "setting": "A2780 [2]", "result": 31, "unit": "nM"}, {"measurement": "IC50", "setting": "MCF7 [3]", "result": 3.49, "unit": "nM"}, {"measurement": "inhibition", "setting": "[4]", "result": "Active"}, {"measurement": "IC50", "setting": "HT-29", "result": 17, "unit": "nM"}, {"measurement": "IC50", "setting": "[5]", "result": 2.09, "unit": "nM"}, {"measurement": "IC50", "setting": "[6]", "result": 129, "unit": "nM"}, {"measurement": "IC50", "setting": "[7]", "result": 183, "unit": "nM"}]}, {"compound": "CCC(=O)O[C@H]1C(=O)[C@@]2(C)[C@H]([C@H](OC(=O)c3cccc(OC)c3)[C@]3(O)C[C@H](OC(=O)[C@H](O)[C@H](C=C(C)C)NC(=O)OC(C)(C)C)C(C)=C1C3(C)C)[C@]1(OC(C)=O)CO[C@@H]1C[C@@H]2O", "values": [{"measurement": "Ratio", "setting": "[8]", "result": 0.9}, {"measurement": "Ratio", "setting": "A2780 [9]", "result": 5.1}, {"measurement": "IC50", "setting": "[5]", "result": 1, "unit": "nM"}, {"measurement": "Ratio", "setting": "MCF7 [10]", "result": 0.92}]}, {"compound": "CC(=O)O[C@@]12CO[C@@H]1C[C@H](O)[C@@]1(C)C(=O)[C@H](OC(=O)C3CC3)C3=C(C)[C@@H](OC(=O)[C@H](O)[C@H](C=C(C)C)NC(=O)OC(C)(C)C)C[C@@](O)([C@@H](OC(=O)c4ccccc4)[C@H]21)C3(C)C", "values": [{"measurement": "Activity", "setting": "DLD-1 [11]", "result": "inactive"}, {"measurement": "Activity", "setting": "Mus musculus [12]", "result": 3, "unit": "%"}, {"measurement": "Activity", "setting": "[13]", "result": "Not Active"}, {"measurement": "Activity", "setting": "DLD-1 [14]", "result": "Active"}, {"measurement": "Activity", "setting": "DLD-1 [15]", "result": 37, "unit": "days"}, {"measurement": "Activity", "setting": "DLD-1 [16]", "result": ">150", "unit": "days"}, {"measurement": "Activity", "setting": "DLD-1 [17]", "result": ">150", "unit": "days"}]}, {"compound": "CC(=O)O[C@H]1C(=O)[C@@]2(C)[C@H]([C@H](OC(=O)c3ccccc3)[C@]3(O)C[C@H](OC(=O)[C@H](O)[C@@H](NC(=O)c4ccccc4)c4ccccc4)C(C)=C1C3(C)C)[C@]1(OC(C)=O)CO[C@@H]1C[C@@H]2O", "note": "[PACLITAXEL]", "values": [{"measurement": "IC50", "setting": "[18]", "result": 17.8, "unit": "µM"}, {"measurement": "IC50", "setting": "PANC-1", "result": 25.7, "unit": "nM"}, {"measurement": "Activity", "setting": "DLD-1 [14]", "result": "inactive"}, {"measurement": "IC50", "setting": "A2780 [19]", "result": 7.2, "unit": "nM"}, {"measurement": "Activity", "setting": "DLD-1 [16]", "result": 8, "unit": "days"}, {"measurement": "IC50", "setting": "A2780 [20]", "result": 2.2, "unit": "nM"}, {"measurement": "IC50", "setting": "A2780 [2]", "result": 1.7, "unit": "nM"}, {"measurement": "IC50", "setting": "NCI-H460", "result": 4.9, "unit": "nM"}, {"measurement": "Activity", "setting": "Mus musculus [21]", "result": "Non-toxic"}, {"measurement": "IC50", "setting": "[5]", "result": 2.45, "unit": "nM"}, {"measurement": "IC50", "setting": "[6]", "result": 110, "unit": "nM"}]}]}
